From article PMC5453637 (Translational research : the journal of laboratory and …, 2016)
Several values for one entry are separate records, joined by “and”; a condition that tells them apart may be missing. Identical values can stand only once.

Columns and labels:
human wild-type CFTR [1] = target: T1, human wild-type CFTR (Homo sapiens, UniProt P13569); experiment: Plate reader assay of CFTR activity; type: cell-based; conditions: read-out: EC50 CFTR activation; as stated in abstract
How it was run: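 FRT cells co-expressing human wild-type CFTR and YFP-H148Q were plated at 20,000 cells/well and used 24–48 h later. After 3 PBS washes, cells were incubated 10 min with test compound plus 125 nM forskolin. Fluorescence was recorded 2 s at baseline, then 12 s after adding PBS with 137 mM Cl⁻ replaced by I⁻. Initial iodide influx rate came from exponential regression. EC50 was taken from full concentration-dependence data, n=3.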

human wild-type CFTR [2] = target: T1, human wild-type CFTR; experiment: Whole-cell patch-clamp in FRT cells; type: cell-based
human wild-type CFTR [3] = target: T1, human wild-type CFTR; experiment: Inside-out patch-clamp; type: biochemical; conditions: 1 μM, after submaximal ATP and catalytic subunit of protein kinase A
How it was run: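 Inside-out macro-patches were taken from FRT cells stably expressing human wild-type CFTR using large pipette tips (3–5 MΩ). Pipette: 150 mM NMDG-Cl, 3 CaCl2, 2 MgCl2, 10 Na-HEPES, pH 7.3. Test compound (1 μM) followed. Steps of 600 ms ran −100 to +100 mV in 20 mV increments from −60 mV holding, 4 s apart; filtered 1 kHz, sampled 5 kHz. Three experiment sets.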

cellular cAMP [4] = experiment: cAMP immunoassay in FRT cells; type: cell-based, rat; conditions: 10 μM, 10 min, alone or with 90 nM forskolin
How it was run: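 FRT cells in 12-well plates received vehicle, 10 μM test compound with or without 90 nM forskolin, or 20 μM forskolin alone, for 10 min at 37°C. Cells were lysed by freeze-thaw and centrifuged (600g, 10 min, 4°C). cAMP was measured by immunoassay.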

cellular cGMP = experiment: cGMP immunoassay in FRT cells; type: cell-based, rat; conditions: 10 μM, 10 min
How it was run: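 FRT cells received 10 μM test compound or vehicle for 10 min at 37°C. They were lysed by freeze-thaw and cleared by centrifugation (600g, 10 min, 4°C). cGMP was measured by immunoassay.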

cytoplasmic Ca^2+ = experiment: Cytoplasmic calcium measurement; type: cell-based, rat; conditions: 10 μM, 2 min, added alone
How it was run: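 FRT cells were loaded with Fluo-4 NW 48 h after plating. They were pretreated 2 min with 10 μM test compound or vehicle, then given 100 μM ATP as calcium agonist. Cytoplasmic Ca2+ was read as Fluo-4 fluorescence (ex/em 494/516 nm) in a plate reader with syringe pumps.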

[5] = Stability in simulated gastric fluid; type: physicochemical; conditions: 10 μM, pH 2, 37°C, 3 hour
How it was run: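 Test compound (10 μM) was incubated 0 or 3 h at 37°C in simulated gastric fluid (NaCl, 0.7% HCl, pH 2). Remaining compound was measured by LC/MS chromatography. n=3.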

[6] = In vitro metabolic stability in human liver microsomes; type: in vitro ADME; conditions: 1 mM NADPH, 37°C
How it was run: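 Test compound was incubated at 37°C for specified times with human liver microsomes (1 mg protein/mL) in 100 mM potassium phosphate with 1 mM NADPH. Samples were chilled on ice and extracted with ice-cold ethyl acetate. Supernatant was dried, redissolved in acetonitrile:water 3:1 and quantified by LC/MS: 5–95% acetonitrile gradient over 16 min, 0.2 mL/min, ESI(+), m/z 100–1500.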

[7] = system: scopolamine-induced constipation; experiment: Scopolamine-induced mouse model of acute constipation; type: in vivo, mice
How it was run: (§1)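 Female CD1 mice, 8–10 weeks, were made constipated with loperamide 0.3 mg/kg ip or scopolamine 0.5 mg/kg ip. Test compound 10 mg/kg (saline with 5% DMSO and 10% Kolliphor HS 15) or vehicle was given ip or orally, 1 h before or 1 h after the inducer. Mice sat in metabolic cages with food and water. Stool was collected 3 h for weight, pellet number and water content (dried 80°C, 24 h). n=4 mice/group.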

[8] = system: loperamide-induced constipation; experiment: Loperamide-induced mouse model of constipation; type: in vivo, mice
How it was run: as §1

C3H/HeJ mice = experiment: Genetic mouse model of chronic constipation; type: in vivo
C3H/HeOuJ mice = experiment: Wild-type control mice; type: in vivo; conditions: 10 mg/kg
How it was run: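 Female C3H/HeJ (Tlr4 mutant, chronically constipated) and background C3H/HeOuJ mice, 8–11 weeks, were studied as paired animals. They received test compound 10 mg/kg orally in saline with 5% DMSO and 10% Kolliphor HS 15, or vehicle, at zero time, then went into metabolic cages. Stool was collected 4 h for weight, pellet count and water content ([wet − dry]/wet after drying 80°C, 24 h). n=10 mice/group.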

[9] = system: enteroids generated from normal human duodenum and jejunum; experiment: Swelling measurements in human enteroids; type: cell-based
How it was run: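 Enteroids came from adult duodenal/jejunal endoscopic biopsies, grown on coverglass dishes. Medium was replaced with Advanced DMEM/F12 and cytoplasm labelled with calcein green-AM, 1 h at 37°C. Forskolin was added, […], and/or test compound at 5 μM; test compound went in 10 min before forskolin when combined. Confocal images were taken every 10 min at 37°C, 5% CO2. Result was percent increase in enteroid area over initial area, e.g. at 40 min.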

cellular cAMP [10] = conditions: cited from earlier work
[11] = system: loperamide-induced constipation; conditions: cited from earlier work
[12] = cited from earlier work
[13] = mice, rapid hepatic metabolism; cited from earlier work
CFTR-deficient mice = conditions: cited from earlier work

T1 sequence (P13569 whole entry): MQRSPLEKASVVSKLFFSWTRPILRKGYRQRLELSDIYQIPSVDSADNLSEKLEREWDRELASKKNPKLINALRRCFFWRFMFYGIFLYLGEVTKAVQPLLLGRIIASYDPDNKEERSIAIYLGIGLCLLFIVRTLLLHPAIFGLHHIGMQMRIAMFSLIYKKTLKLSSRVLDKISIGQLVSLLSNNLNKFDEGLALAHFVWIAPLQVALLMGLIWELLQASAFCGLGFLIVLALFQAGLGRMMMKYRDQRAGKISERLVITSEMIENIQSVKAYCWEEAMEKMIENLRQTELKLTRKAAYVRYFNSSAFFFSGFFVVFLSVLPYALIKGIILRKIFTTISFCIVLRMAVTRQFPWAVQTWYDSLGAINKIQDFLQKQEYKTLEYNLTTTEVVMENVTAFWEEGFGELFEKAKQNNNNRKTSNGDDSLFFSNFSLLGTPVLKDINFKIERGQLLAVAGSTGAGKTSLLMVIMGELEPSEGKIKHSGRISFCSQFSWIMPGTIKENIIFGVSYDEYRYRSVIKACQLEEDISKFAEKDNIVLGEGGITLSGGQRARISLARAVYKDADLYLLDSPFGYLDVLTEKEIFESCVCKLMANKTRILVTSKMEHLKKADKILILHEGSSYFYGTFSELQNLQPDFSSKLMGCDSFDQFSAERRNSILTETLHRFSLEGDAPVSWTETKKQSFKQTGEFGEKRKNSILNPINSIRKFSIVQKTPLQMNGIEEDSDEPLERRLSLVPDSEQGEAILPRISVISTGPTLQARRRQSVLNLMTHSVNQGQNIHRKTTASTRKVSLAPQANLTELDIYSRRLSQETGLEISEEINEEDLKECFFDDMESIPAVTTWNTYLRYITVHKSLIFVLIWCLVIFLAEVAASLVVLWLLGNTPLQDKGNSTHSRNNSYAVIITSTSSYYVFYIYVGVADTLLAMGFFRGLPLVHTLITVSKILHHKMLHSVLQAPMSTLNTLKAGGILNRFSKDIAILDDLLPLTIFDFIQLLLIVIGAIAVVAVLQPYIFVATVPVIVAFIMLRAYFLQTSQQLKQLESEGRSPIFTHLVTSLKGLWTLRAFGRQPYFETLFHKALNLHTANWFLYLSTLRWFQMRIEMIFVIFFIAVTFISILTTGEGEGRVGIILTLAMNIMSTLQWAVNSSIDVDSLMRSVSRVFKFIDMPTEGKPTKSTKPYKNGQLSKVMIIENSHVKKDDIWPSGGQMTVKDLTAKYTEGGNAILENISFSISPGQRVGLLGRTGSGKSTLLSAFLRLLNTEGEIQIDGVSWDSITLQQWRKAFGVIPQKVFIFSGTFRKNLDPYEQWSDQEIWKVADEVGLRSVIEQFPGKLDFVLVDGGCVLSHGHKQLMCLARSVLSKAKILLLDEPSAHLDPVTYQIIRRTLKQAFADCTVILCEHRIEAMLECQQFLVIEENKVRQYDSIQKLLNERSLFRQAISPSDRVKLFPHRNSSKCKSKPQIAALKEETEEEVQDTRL

Q: With `Nc1ccc([N+](=O)[O-])cc1-c1nc2ccccc2n(Cc2ccccc2)c1=O` [CFTRact-J027] as the compound, how does the EC50 (human wild-type CFTR [1]) read?
A: ~200 nM

Q: What about the “Increase of CFTR activity (whole-cell current)” value (human wild-type CFTR [2]; 1 μM extracellular, after 150 nM forskolin (~25% maximal stimulation)) of the same compound?
A: more than 4 fold

Q: What about the “CFTR activity in inside-out patch” value (human wild-type CFTR [3]) of the same compound?
A: strongly increased CFTR activity

Q: And the “Cellular cAMP” value (cellular cAMP [4])?
A: did not elevate cellular cAMP

Q: What about the “Cellular cGMP” value (cellular cGMP) of the same compound?
A: did not elevate cellular cGMP

Q: And the “Cytoplasmic Ca^2+” value (cytoplasmic Ca^2+)?
A: nor did it elevate cytoplasmic Ca^2+

Q: What about the “Stability in simulated gastric fluid” value [5] of the same compound?
A: no compound degradation

Q: And the “Elimination half-life in human hepatic microsomes” value ([6]; 1 mg protein/mL, CFTRact-J027 as printed)?
A: ~ 35 min and 35 min

Q: What about the “Compound remaining at 60 minutes” value ([6]; human hepatic microsomes) of the same compound?
A: 34%

Q: And the “Efficacy on stool parameters, given after development of constipation” value ([7]; 10 mg/kg ip, 1 hour after scopolamine)?
A: effective

Q: What about the “Efficacy on stool parameters, given orally after development of constipation” value ([7]; 10 mg/kg po, 1 hour after scopolamine) of the same compound?
A: not effective

Q: What about the “Stool parameters (3-hour stool weight, pellet number, water content)” value ([7]; 10 mg/kg po, 1 hour before scopolamine 0.5 mg/kg ip) of the same compound?
A: normalization of stool parameters

Q: And the Duration of effect ([7]; in mice)?
A: 3 to 4 h

Q: And the “Efficacy on stool parameters, given after development of constipation” value ([8]; 10 mg/kg ip, 1 hour after loperamide 0.3 mg/kg ip)?
A: effective

Q: And the “Efficacy on stool parameters, given orally after development of constipation” value ([8]; 10 mg/kg po, 1 hour after loperamide)?
A: not effective

Q: And the Whole-gut transit time (C3H/HeJ mice; 10 mg/kg ip)?
A: normalized

Q: What about the “4-hour stool weight, pellet number, and water content” value (C3H/HeJ mice; 10 mg/kg oral) of the same compound?
A: to the level of wild-type controls

Q: What about the “Stool parameters or whole-gut transit time in wild-type control mice” value (C3H/HeOuJ mice) of the same compound?
A: did not affect

Q: And the “Enteroid size, compound alone” value ([9]; 5 μM, 40 minutes, human jejunal enteroids, no forskolin)?
A: Little or no change

Q: And the “Enteroid swelling response to low forskolin after pretreatment” value ([9]; 0.1 or 0.2 μM forskolin, pretreatment 10 minutes with CFTRact-J027, duodenum and jejunum)?
A: increased

Q: And the “Swelling response relative to maximal (5 μM) forskolin” value ([9]; human enteroids)?
A: approximately 50%

Q: What about the “Cellular cAMP concentration (prior data)” value (cellular cAMP [10]) of the same compound?
A: does not elevate cellular cAMP concentration

Q: And the “Stool output, stool water content, and intestinal transit” value ([11]; acute constipation produced by loperamide)?
A: normalized

Q: And the “ED50 orally administered, loperamide model” value ([11]; oral, mice)?
A: 0.5 mg/kg

Q: And the “Blood counts, serum chemistries, and lung water content” value ([12]; chronic oral high-dose, mice)?
A: no effect

Q: What about the Toxicity [12] of the same compound?
A: showed no toxicity

Q: What about the “Systemic exposure following oral administration” value [13] of the same compound?
A: minimal systemic exposure

Q: What about the “Effect in CFTR-deficient mice” value (CFTR-deficient mice) of the same compound?
A: no effect

Q: For `C=C[C@@]1(C)CC(=O)[C@]2(O)[C@@]3(C)[C@@H](O)CCC(C)(C)[C@@H]3[C@H](O)[C@H](OC(C)=O)[C@@]2(C)O1` [forskolin, reference compound], which “Enteroid area, forskolin alone” value ([9]; 0.3 μM forskolin, 40 minutes, human jejunal enteroids) is on record?
A: small increase in area

Q: With CFTRinh-172 [reference compound] as the compound, how does the “Block of currents activated by forskolin and CFTRact-J027” value (human wild-type CFTR [2]; 10 μM) read?
A: blocked
